Calls of active or inactive are those of the source. No cut-off for these calls is given here.
What was measured:
Pseudomonas aeruginosa = assay: Antibacterial activity against PSE1 beta-lactamase Pseudomonas aeruginosa IV-3-13 by agar diffusion assay; format: functional
Method in brief: (§1)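 Test bacteria at 10^6 CFU/ml were suspended in melted nutrient agar and poured into Petri dishes. 9 mm wells were cut and each filled with 50 µl of a 0.2 mM compound solution. Inhibition zones were read after 18 h at 37 °C. Growth of colonies inside the zone was flagged.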

Staphylococcus aureus [1] = assay: Antibacterial activity against wild type Staphylococcus aureus SG 511 by agar diffusion assay; format: functional; method in brief: as §1
Mycobacterium = assay: Antibacterial activity against wild type Mycobacterium vaccae IMET10670 by agar diffusion assay; format: functional, Mycolicibacterium vaccae; method in brief: as §1
Staphylococcus aureus [2] = assay: Antibacterial activity against MRSA Staphylococcus aureus 134/93 by agar diffusion assay; format: functional; method in brief: as §1
Escherichia coli [3] = assay: Antibacterial activity against TEM1 beta-lactamase Escherichia coli IV-3-2 by agar diffusion assay; format: functional; method in brief: as §1
Enterococcus faecalis = assay: Antibacterial activity against VRE Enterococcus faecalis 1528 by agar diffusion assay; format: functional; method in brief: as §1
Escherichia coli [4] = assay: Antibacterial activity against wild type Escherichia coli DC0 by agar diffusion assay; format: functional; method in brief: as §1
Enterobacter cloacae = assay: Antibacterial activity against ampC beta-lactamase Enterobacter cloacae P99 by agar diffusion assay; format: functional
Salmonella enterica = assay: Antibacterial activity against Salmonella enterica ATCC 13311 by agar diffusion assay; format: functional; method in brief: as §1
Klebsiella pneumoniae = assay: Antibacterial activity against Klebsiella pneumoniae ATCC 8308 by agar diffusion assay; format: functional; method in brief: as §1
Escherichia coli [5] = assay: Antibacterial activity against Escherichia coli X580 by agar diffusion assay; format: functional; method in brief: as §1
Escherichia coli [6] = assay: Antibacterial activity against Escherichia coli ATCC 33475 by agar diffusion assay; format: functional; method in brief: as §1
[7] = test system: Beta-lactamase (Bacillus cereus); assay: Inhibition of Bacillus cereus penicillinase
Candida albicans = assay: Antifungal activity against Candida albicans BMSY 212 by agar diffusion assay; format: functional
Method in brief: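 Agar-well diffusion: Candida albicans at 10^6 CFU/ml was seeded in melted nutrient agar and poured into plates. Compound was loaded as 50 µl of a 0.2 mM solution into 9 mm holes. Plates were incubated at 30 °C and the inhibition zones recorded.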

O=C(O)c1cn(C2CC2)c2cc(N3CCNCC3)c(F)cc2c1=O [CIPROFLOXACIN]
inhibition zone (IZ) (Pseudomonas aeruginosa): 35 mm
inhibition zone (IZ) (Staphylococcus aureus [1]): 29 mm
inhibition zone (IZ) (Mycobacterium): 38 mm
inhibition zone (IZ) (Staphylococcus aureus [2]): 0 mm
inhibition zone (IZ) (Escherichia coli [3]): 27 mm
inhibition zone (IZ) (Enterococcus faecalis): 24 mm

CO/N=C(\C(=O)N[C@@H]1C(=O)N2C(C(=O)O)=C(COC(C)=O)CS[C@H]12)c1csc(N)n1 [CEFOTAXIME]
inhibition zone (IZ) (Escherichia coli [4]): 21 mm
inhibition zone (IZ) (Staphylococcus aureus [1]): 26 mm
inhibition zone (IZ) (Mycobacterium): 0 mm
inhibition zone (IZ) (Enterobacter cloacae): 0 mm
inhibition zone (IZ) (Staphylococcus aureus [2]): 0 mm
inhibition zone (IZ) (Escherichia coli [3]): 28 mm
inhibition zone (IZ) (Enterococcus faecalis): 22 mm

CC1(C)S[C@@H]2[C@H](NC(=O)Cc3ccccc3)C(=O)N2[C@H]1C(=O)O [PENICILLIN G]
inhibition zone (IZ) (Salmonella enterica): 37 mm
inhibition zone (IZ) (Klebsiella pneumoniae): 12 mm
inhibition zone (IZ) (Escherichia coli [5]): 54 mm
inhibition zone (IZ) (Escherichia coli [6]): 23 mm

C[C@H](NC(=O)Cc1ccccc1)C(=O)N1O[C@H](C(=O)O)C[C@@H]1C(=O)O
inhibition zone (IZ) (Salmonella enterica): 0 mm
inhibition zone (IZ) (Klebsiella pneumoniae): 0 mm
inhibition [7]: inactive
inhibition zone (IZ) (Escherichia coli [5]): 20 mm
inhibition zone (IZ) (Escherichia coli [6]): 0 mm

O=C(Cc1ccccc1)NCC(=O)N1O[C@H](C(=O)O)C[C@@H]1C(=O)O
inhibition zone (IZ) (Salmonella enterica): 0 mm
inhibition zone (IZ) (Escherichia coli [4]): 0 mm
inhibition zone (IZ) (Klebsiella pneumoniae): 0 mm
inhibition zone (IZ) (Pseudomonas aeruginosa): 0 mm
inhibition zone (IZ) (Staphylococcus aureus [1]): 0 mm
inhibition zone (IZ) (Mycobacterium): 0 mm
inhibition zone (IZ) (Enterobacter cloacae): 0 mm
inhibition zone (IZ) (Escherichia coli [5]): 26 mm
inhibition zone (IZ) (Staphylococcus aureus [2]): 0 mm
inhibition zone (IZ) (Escherichia coli [3]): 0 mm
inhibition zone (IZ) (Candida albicans): 0 mm
inhibition zone (IZ) (Escherichia coli [6]): 0 mm
inhibition zone (IZ) (Enterococcus faecalis): 0 mm

C[C@@H](NC(=O)Cc1ccccc1)C(=O)N1O[C@H](C(=O)O)C[C@@H]1C(=O)O
inhibition zone (IZ) (Salmonella enterica): 0 mm
inhibition zone (IZ) (Klebsiella pneumoniae): 0 mm
inhibition zone (IZ) (Escherichia coli [5]): 25 mm
inhibition zone (IZ) (Escherichia coli [6]): 0 mm

N[C@@H](C(=O)N[C@@H]1C(=O)N2C(C(=O)O)=C(Cl)CC[C@H]12)c1ccccc1 [LORACARBEF ANHYDROUS]
inhibition zone (IZ) (Escherichia coli [4]): 24 mm
inhibition zone (IZ) (Pseudomonas aeruginosa): 0 mm
inhibition zone (IZ) (Staphylococcus aureus [1]): 28 mm
inhibition zone (IZ) (Mycobacterium): 0 mm
inhibition zone (IZ) (Enterobacter cloacae): 0 mm
inhibition zone (IZ) (Staphylococcus aureus [2]): 0 mm
inhibition zone (IZ) (Escherichia coli [3]): 23 mm
inhibition zone (IZ) (Enterococcus faecalis): 0 mm
